Tests used:
[1] = system: Liver microsome; test: Drug metabolism in human liver microsomes assessed as oxidative metabolism at 10 uM in presence of 2 uM quinidine CYP2D6 inhibitor; type: ADME
Method in brief: (§1)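 Pooled human liver microsomes (1 mg/ml, mixed-gender, 50 donors), 10 µM Rh2, 2 mM NADPH and selective inhibitor in 100 mM potassium phosphate pH 7.4; 37°C, 60 min; ice-cold acetonitrile stop; uninhibited controls; duplicates; formation of M1-2, M1-3 and M1-4+M1-5 quantified by LC/ion-trap MSn.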

[2] = system: Liver microsome; test: Drug metabolism in human liver microsomes assessed as oxidative metabolism at 10 uM in presence of 0.4 uM ticlopidine CYP2B6/CYP2C19 inhibitor; type: ADME; method in brief: as §1
[3] = target: Cytochrome P450 2C19 (Homo sapiens, UniProt P33261); test: Drug metabolism in human recombinant CYP2C19 mediated oxidative metabolism at 10 uM; type: ADME; conditions: recombinant enzyme
Method in brief: (§2)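 Recombinant human P450 at 50 nM incubated with 10 µM Rh2 and 2 mM NADPH in 100 mM potassium phosphate pH 7.4, 37°C, 60 min; ice-cold acetonitrile stop; duplicates; metabolites detected by LC/ion-trap MSn.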

[4] = Drug excretion in rat urine at 50 mg/kg, po; type: ADME, organism-based; design: dose 50 mg/kg, route oral; conditions: in vivo
[5] = target: T1, Cytochrome P450 1A2 (Homo sapiens, UniProt P05177); test: Drug metabolism in human recombinant CYP1A2 mediated oxidative metabolism at 10 uM; type: ADME; conditions: recombinant enzyme; method in brief: as §2
T1 sequence (P05177 whole entry): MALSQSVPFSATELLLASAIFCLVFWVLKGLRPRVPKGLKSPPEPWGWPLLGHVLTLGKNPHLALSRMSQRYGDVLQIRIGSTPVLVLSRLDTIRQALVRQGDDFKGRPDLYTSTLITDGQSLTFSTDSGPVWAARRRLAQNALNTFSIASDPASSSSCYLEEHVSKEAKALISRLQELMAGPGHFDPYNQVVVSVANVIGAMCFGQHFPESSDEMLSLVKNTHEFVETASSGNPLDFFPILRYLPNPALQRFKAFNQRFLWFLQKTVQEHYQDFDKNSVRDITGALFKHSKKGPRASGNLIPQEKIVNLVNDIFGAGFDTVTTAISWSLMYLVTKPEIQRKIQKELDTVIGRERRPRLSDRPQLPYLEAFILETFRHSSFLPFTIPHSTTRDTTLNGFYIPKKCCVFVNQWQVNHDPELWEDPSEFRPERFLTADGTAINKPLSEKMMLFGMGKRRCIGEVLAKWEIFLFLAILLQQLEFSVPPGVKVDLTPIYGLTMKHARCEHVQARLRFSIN

[6] = target: T2, Cytochrome P450 2B6 (Homo sapiens, UniProt P20813); test: Drug metabolism in human recombinant CYP2B6 mediated oxidative metabolism at 10 uM; type: ADME; conditions: recombinant enzyme; method in brief: as §2
T2 sequence (P20813 whole entry): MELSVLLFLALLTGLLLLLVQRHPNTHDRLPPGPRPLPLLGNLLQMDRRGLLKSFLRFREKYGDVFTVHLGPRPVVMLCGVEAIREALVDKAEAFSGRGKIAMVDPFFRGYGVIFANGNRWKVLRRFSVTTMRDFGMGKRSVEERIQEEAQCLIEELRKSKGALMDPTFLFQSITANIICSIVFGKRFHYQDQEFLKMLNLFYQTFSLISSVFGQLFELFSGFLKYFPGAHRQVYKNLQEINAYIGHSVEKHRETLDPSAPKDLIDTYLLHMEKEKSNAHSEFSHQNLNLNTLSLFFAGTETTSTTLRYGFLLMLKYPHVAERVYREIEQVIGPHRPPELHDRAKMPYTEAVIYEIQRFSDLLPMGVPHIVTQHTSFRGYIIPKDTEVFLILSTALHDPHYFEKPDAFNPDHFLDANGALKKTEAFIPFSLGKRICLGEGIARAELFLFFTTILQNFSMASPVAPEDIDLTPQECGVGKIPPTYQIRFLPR

[7] = Drug metabolism in cynomolgus monkey liver microsomes assessed as (24S,25)-epoxydamma-rane-12,20-diol-3-beta-D-glucopyranoside formation at 10 uM after 1 hr by LC/MS analysis in presence of GSH; type: ADME, Macaca fascicularis
Method in brief: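 Male cynomolgus monkey liver microsomes (1 mg/ml) with 10 µM Rh2, 2 mM GSH and 2 mM NADPH in 100 mM potassium phosphate pH 7.4, 37°C, 60 min after 3 min preincubation; microsomes start reaction; ice-cold acetonitrile stop; no-NADPH controls; duplicates; LC/ion-trap MSn detection.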

[8] = target: Cytochrome P450 2E1 (Homo sapiens, UniProt P05181); test: Drug metabolism in human recombinant CYP2E1 mediated oxidative metabolism at 10 uM; type: ADME; conditions: recombinant enzyme; method in brief: as §2
[9] = Drug excretion in rat bile at 50 mg/kg, po; type: ADME, organism-based; design: dose 50 mg/kg, route oral; conditions: read-out: Drug excretion
[10] = target: Cytochrome P450 2D6 (Homo sapiens, UniProt P10635); test: Drug metabolism in human recombinant CYP2D6 mediated oxidative metabolism at 10 uM; type: ADME; conditions: recombinant enzyme; method in brief: as §2
[11] = target: Cytochrome P450 2C9 (Homo sapiens, UniProt P11712); test: Drug metabolism in human recombinant CYP2C9 mediated oxidative metabolism at 10 uM; type: ADME; conditions: recombinant enzyme; method in brief: as §2
[12] = system: Liver microsome; test: Drug metabolism in human liver microsomes assessed as oxidative metabolism at 10 uM in presence of 0.1 uM alpha-naphthoflavone CYP1A2 inhibitor; type: ADME; method in brief: as §1

Cytochrome P450 2E1, sequence (P05181 whole entry): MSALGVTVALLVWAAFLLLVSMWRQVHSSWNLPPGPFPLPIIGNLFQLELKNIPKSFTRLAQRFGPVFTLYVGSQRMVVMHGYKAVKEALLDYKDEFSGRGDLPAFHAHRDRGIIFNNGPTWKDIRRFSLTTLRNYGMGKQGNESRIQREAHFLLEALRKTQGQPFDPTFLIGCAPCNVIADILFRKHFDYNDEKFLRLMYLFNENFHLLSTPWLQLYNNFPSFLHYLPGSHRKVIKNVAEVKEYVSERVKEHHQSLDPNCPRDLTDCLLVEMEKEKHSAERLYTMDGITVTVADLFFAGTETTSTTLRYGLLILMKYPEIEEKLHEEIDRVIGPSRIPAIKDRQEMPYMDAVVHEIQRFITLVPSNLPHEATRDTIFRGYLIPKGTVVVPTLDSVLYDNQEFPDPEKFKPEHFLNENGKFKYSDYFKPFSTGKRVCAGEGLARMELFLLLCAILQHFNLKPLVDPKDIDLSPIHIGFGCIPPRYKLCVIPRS
Cytochrome P450 2D6, sequence (P10635 whole entry): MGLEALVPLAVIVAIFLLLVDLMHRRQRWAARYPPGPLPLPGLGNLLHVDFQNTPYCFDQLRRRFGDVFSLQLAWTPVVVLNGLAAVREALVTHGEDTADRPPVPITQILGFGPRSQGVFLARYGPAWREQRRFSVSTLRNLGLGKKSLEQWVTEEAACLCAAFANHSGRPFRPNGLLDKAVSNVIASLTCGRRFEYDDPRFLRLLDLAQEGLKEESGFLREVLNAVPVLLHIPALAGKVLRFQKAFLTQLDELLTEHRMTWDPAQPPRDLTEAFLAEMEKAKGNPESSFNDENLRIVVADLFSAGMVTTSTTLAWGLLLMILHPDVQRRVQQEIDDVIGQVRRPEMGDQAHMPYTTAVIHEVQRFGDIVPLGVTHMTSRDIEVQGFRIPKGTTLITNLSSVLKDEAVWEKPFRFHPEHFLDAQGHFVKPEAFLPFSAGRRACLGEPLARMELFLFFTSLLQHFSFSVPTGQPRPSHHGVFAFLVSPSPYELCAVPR
Cytochrome P450 2C19, sequence (P33261 whole entry): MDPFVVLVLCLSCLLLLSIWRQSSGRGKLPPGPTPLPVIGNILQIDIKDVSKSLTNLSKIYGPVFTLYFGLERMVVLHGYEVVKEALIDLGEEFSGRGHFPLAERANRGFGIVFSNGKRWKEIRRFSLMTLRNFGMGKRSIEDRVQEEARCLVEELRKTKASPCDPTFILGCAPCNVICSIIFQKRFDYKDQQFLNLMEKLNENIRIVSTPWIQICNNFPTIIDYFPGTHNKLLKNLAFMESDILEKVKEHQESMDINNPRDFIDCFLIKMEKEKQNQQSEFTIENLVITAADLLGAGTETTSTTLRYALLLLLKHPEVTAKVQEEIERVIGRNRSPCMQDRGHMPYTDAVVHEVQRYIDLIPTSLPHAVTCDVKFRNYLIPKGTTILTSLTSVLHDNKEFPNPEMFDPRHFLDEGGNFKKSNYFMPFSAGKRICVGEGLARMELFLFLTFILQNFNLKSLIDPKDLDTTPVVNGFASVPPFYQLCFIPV
Cytochrome P450 2C9, sequence (P11712 whole entry): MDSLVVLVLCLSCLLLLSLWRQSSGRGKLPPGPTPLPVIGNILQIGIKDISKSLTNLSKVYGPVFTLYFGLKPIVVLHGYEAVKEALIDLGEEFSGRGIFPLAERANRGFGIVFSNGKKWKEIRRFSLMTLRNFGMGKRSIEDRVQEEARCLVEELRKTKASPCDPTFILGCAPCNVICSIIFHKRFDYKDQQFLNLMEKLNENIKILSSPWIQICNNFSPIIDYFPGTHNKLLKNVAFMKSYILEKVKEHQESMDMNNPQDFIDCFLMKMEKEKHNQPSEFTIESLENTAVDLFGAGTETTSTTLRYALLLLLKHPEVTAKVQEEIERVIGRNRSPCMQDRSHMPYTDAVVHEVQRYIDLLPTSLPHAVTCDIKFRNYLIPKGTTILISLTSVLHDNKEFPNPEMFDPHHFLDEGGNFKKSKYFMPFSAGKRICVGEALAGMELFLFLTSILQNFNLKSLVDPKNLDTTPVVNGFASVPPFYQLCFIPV

Q: With `CC(C)=CCC[C@](C)(O)[C@H]1CC[C@]2(C)[C@@H]1[C@H](O)C[C@@H]1[C@@]3(C)CC[C@H](O[C@@H]4O[C@H](CO)[C@@H](O)[C@H](O)[C@H]4O)C(C)(C)[C@@H]3CC[C@]12C` [GINSENOSIDE RH2] as the compound, how does the Drug metabolism [1] read?
A: Its Drug metabolism is “metabolite_detected”.

Q: What about the Drug metabolism [2] of the same compound?
A: The Drug metabolism was “metabolite_detected”.

Q: What about the Drug metabolism [3] of the same compound?
A: The Drug metabolism was “metabolite_not_detected”.

Q: What about the Drug excretion [4] of the same compound?
A: Its Drug excretion is “metabolite_not_detected”.

Q: And the Drug metabolism [5]?
A: The Drug metabolism was “metabolite_not_detected”.

Q: What about the Drug metabolism [6] of the same compound?
A: The Drug metabolism was “metabolite_not_detected”.

Q: What about the Drug metabolism [7] of the same compound?
A: The Drug metabolism was “metabolite_detected”.

Q: What about the Drug metabolism [8] of the same compound?
A: The Drug metabolism was “metabolite_not_detected”.

Q: What about the dose excreted [9] of the same compound?
A: Its dose excreted is < 10%.

Q: What about the Drug metabolism [10] of the same compound?
A: The Drug metabolism was “metabolite_not_detected”.

Q: What about the Drug metabolism [11] of the same compound?
A: The Drug metabolism was “metabolite_not_detected”.

Q: And the Drug metabolism [12]?
A: Its Drug metabolism is “metabolite_detected”.

— ChEMBL document CHEMBL3525925, “In vitro studies on the oxidative metabolism of 20(s)-ginsenoside Rh2 in human, monkey, dog, rat, and mouse liver microsomes, and human liver s9” (Drug Metab Dispos, 2012)
